TRPML3 agonist: human mucolipin-3 channel agonism. Q8TDD5. HEK293 TRPML3-YFP, Fluo-8 calcium fluorescence; 100% = the carbachol control signal. activation, % at 3 µM. hit rate 0.29% among 220,000. AID 1448;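 active = activation above its plate's cutoff, the mean activation of the plate's test wells plus 3 SD, cut at about 12% in these data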;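 note: 0% = DMSO only wells and 100% = carbachol wells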
Target sequence (Q8TDD5 whole entry, looked up): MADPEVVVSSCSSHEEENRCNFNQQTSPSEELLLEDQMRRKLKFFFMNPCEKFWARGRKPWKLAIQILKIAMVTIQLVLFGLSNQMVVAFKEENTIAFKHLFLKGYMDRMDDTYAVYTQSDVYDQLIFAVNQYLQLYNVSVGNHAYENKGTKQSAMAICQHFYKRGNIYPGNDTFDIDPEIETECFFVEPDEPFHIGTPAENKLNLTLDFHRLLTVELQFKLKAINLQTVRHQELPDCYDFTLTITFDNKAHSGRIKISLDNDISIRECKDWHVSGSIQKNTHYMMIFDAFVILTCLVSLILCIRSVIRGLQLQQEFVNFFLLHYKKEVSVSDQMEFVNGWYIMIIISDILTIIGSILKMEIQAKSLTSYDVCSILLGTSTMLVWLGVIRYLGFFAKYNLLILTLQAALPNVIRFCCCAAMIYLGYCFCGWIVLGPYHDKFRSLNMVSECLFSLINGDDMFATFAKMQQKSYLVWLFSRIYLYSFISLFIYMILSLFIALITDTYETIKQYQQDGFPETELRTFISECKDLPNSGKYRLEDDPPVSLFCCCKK
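Test system: HEK293 cells stably carrying human TRPML3-YFP; Doses: single dose, 3 µM final nominal compound, 0.3% DMSO final; Schedule: dye loading 1 h 37 °C then 30 min ambient, 125 s read; Technique: Fluo-8 calcium fluorescence; Benchmarks: high control carbachol 87 µM, low control DMSO.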
TAAR1 antag: antagonists of human TAAR1 | hit rate 1.5% among 360,000 | CHO RD-HGA16 TAAR1, Fluo-8 calcium fluorescence, antagonist | inhibition, % at 3 µM;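 active = inhibition above a per-plate cutoff, the mean inhibition of test compounds on that plate plus 3 SD, cut at about 49% in these data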;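 note: 0% = DMSO plus EC80 beta-PEA response and 100% = DMSO alone without agonist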
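Test system: RD-HGA16 CHO cells with stable hTAAR1 and Gα16 / Probe or stimulus: EC80 β-phenethylamine stimulus / Times: seeding 17-24 h prior, 75-min 37 °C, 30-min RT dye loading / Detection: Fluo-8 calcium-sensitive fluorescence / Read-out basis: % inhibition scaled between DMSO and EC80 PEA controls / Repeats: singlicate, one well per test compound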
LANA-H2B inh: blocks KSHV LANA binding to histone H2A/H2B. Q9QR71. cell-free LANA-H2A/H2B peptide, fluorescence polarization. inhibition, % (no concentration beside the values). hit rate 0.6% among 320,000. AID 2629; in the data active = inhibition mostly above about 10%, no sharp cut-off; inactive = mostly below about 6.7%
zfTRPN1 agonist: activates the zebrafish TRPN1 channel. HEK293 zebrafish TRPN1-YFP, Fluo-8 calcium fluorescence; 100% = response to 87 µM carbachol. activation, % at 3 µM. hit rate 0.18% among 220,000. AID 1424;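 active = activation above its plate's cutoff, the mean activation of test wells on that plate plus 3 SD, cut at about 19% in these data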;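 note: 0% = DMSO alone and 100% = 87 µM carbachol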
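Material – zebrafish TRPN1-YFP in HEK293 cells · Doses – 3 µM single point · Schedule – dye 1 h 37 °C plus 30 min RT · Signal – Fluo-8 calcium fluorescence, excitation 470-495 nm, emission 515-575 nm · Read-out – % activation versus carbachol response · Control set – carbachol high, DMSO low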
GPR7 antagonist: blocks human GPR7 receptor signaling; P48145; GPR7-expressing cells, fluorescence antagonist assay; inhibition, % at 4.4 µM; hit rate 1.1% among 290,000; AID 1861; in the data active = inhibition above about 16%, passing the limit was not always enough;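 note: cells stimulated with the agonist NPW; 0% = agonist with vehicle and 100% = vehicle without agonist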
TAAR1 agonist: human TAAR1 agonism; Q96RJ0; CHO RD-HGA16 TAAR1, Fluo-8 calcium fluorescence; vehicle wells 0%, saturating PEA agonist 100%; activation, % at 3 µM; hit rate 0.99% among 360,000; AID 624467;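 active = activation above the mean activation of all test compounds in the run plus 3 SD, cut at about 38% in these data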
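Assay system – CHO-derived RD-HGA16 cells with stable Gα16 and human TAAR1 · Compound dosing – one-point dosing at 3 µM (nominal) · Incubation – 17-24 h seeding, 75 min 37 °C dye, 30 min RT · Measured by – kinetic Fluo-8 calcium fluorescence · Control set – DMSO vehicle as 0%, PEA at EC100 as 100% · Repeats – single well for each compound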
GPR7 antag conf: human GPR7 antagonism, confirmation assay. shares compounds with GPR7 antagonist. GPR7-expressing cells, calcium fluorescence antagonist mode. inhibition, % at 4.4 µM. hit rate 52% among 2,400. AID 1952; in the data active = inhibition above about 24%;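 note: stimulated with the GPR7 agonist NPW; 0% = agonist plus vehicle and 100% = vehicle alone without agonist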
MCHR1 antag: MCHR1 (human) antagonism in GPR7 counter-screen; AID 2148; shares compounds with GPR7 antagonist; MCHR1-expressing cells, fluorescence antagonist assay; hit rate 62% among 2,400; inhibition, % at 4.4 µM; in the data active = inhibition above about 22%;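 note: 0% = vehicle with agonist and 100% = vehicle without agonist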
Active calls of the source: *; x = no result given. The list is not random: actives were taken first. Their share in the collection is about 3.4%.

SMILES	TRPML3 agonist	TAAR1 antag	LANA-H2B inh	zfTRPN1 agonist	GPR7 antagonist	TAAR1 agonist	GPR7 antag conf	MCHR1 antag
OCCNCc1ccc(OCc2ccc(Cl)cc2Cl)cc1	2.2	1.6	-8.0	2.2	30.6*	23.4	40.4*	43.0*
COc1ccc(NC(=O)CN(C)C(=O)c2cn(-c3ccccc3)nc2-c2cccnc2)cc1	x	14.4	0.0	x	x	4.5	x	x
COC(=O)c1ccc(NC(=S)NC(=O)c2cc(-c3ccccc3)nc3ccccc23)cc1	1.0	9.6	11.9	-0.2	11.4	5.2	x	x
CCN1CCN(C2=CC3=CC(=C(C#N)C#N)CCC3CC2)CC1 (stereo not given)	310.2*	x	x	395.3*	59.7*	x	68.3*	91.3*
CC1=CC(C)(C)N(C(=O)CN2C(=O)CCC2=O)c2ccc(C)cc21	1.2	-8.3	0.0	0.7	7.0	-0.2	x	x
COc1ccc(/C=N/Nc2nc(-c3ccc(C)cc3)c(NC(C)=O)s2)cc1OC	0.3	-6.0	1.1	0.8	-8.7	0.6	x	x
Cc1ccc(S(C)(=O)=NC(=O)NC(=O)c2c(F)cccc2Cl)cc1 (stereo not given)	0.1	1.4	1.4	0.5	4.8	12.0	x	x
O=C(/C=C(\Nc1cc(Cl)c(F)c(Cl)c1)c1ccccc1)c1ccccc1	x	-14.8	x	x	x	6.8	x	x
Cc1ccc(-n2c(SCC(=O)Nc3cccc(S(=O)(=O)NC4=NCCCCC4)c3)nc3ccccc3c2=O)cc1C	0.4	-13.3	5.8	-1.5	-4.5	2.1	x	x
O=C(CCc1ccccc1)N1CCN(c2ccc([N+](=O)[O-])cc2)CC1	1.8	-1.1	1.2	2.3	26.4*	-0.6	37.1*	37.3*
S=C(Nc1ccccc1)Nc1ccc(OCc2ccc(Cl)cc2Cl)cc1	0.8	-8.2	4.7	0.4	-7.8	5.7	x	x
O=C(N[C@@H](Cc1cccnc1)C(=O)N1CCC[C@H]1C(=O)NC1CCCC1)c1ccccc1	x	5.3	x	x	x	0.4	x	x
COC(=O)CCC[C@H](C)[C@@H](NS(=O)(=O)c1ccc(C)cc1)C(C)(C)C	x	-15.6	x	x	x	-2.1	x	x
COc1ccc(C=O)cc1COc1ccc([N+](=O)[O-])c(C)c1	0.6	9.4	1.6	-1.4	23.4*	-1.3	49.3*	44.0*
CC1Sc2ccc(S(=O)(=O)N3CCN(c4ccccc4)CC3)cc2NC1=O (stereo not given)	x	4.6	6.3	x	39.1*	5.8	18.2	26.1*
CC(=O)c1ccc(NC(=O)CNC2CCCCC2)cc1	x	4.8	-0.6	x	36.5*	12.3	-2.4	-5.7
Cc1ccc(S(=O)(=O)N(C)Cc2ccc(-c3nnco3)cc2)cc1	1.0	17.1	4.9	0.6	26.5*	-0.8	46.9*	41.8*
Cc1ccccc1CN(c1ccc(C(=O)N2CCc3ccccc3C2)cc1)S(C)(=O)=O	1.7	51.2*	0.9	1.8	28.2*	23.4	52.0*	58.0*
CC(C)C1=CC2C3C(=O)N(c4ccccc4)C(=O)C3C1C(=O)C2(C)O (stereo not given)	x	-2.6	x	x	x	2.1	x	x
CCCN1CCCCC(NC(=O)c2ccc(F)c(F)c2)C1=O (stereo not given)	x	-21.1	x	x	x	0.2	x	x
CCN(CC(=O)NCc1cccs1)CC(=O)Nc1c(Cl)ccc(C)c1Cl	x	20.7	-0.8	x	x	5.1	x	x
Cc1cc(C(=O)N2CCC(Cc3ccccc3)CC2)c(C)o1	x	2.8	-4.5	x	27.7*	0.5	26.9*	32.6*
Nc1nc(N)nc(-c2ccccc2-c2nc(N)nc(N)n2)n1	0.1	-1.6	-2.7	-1.2	13.8	1.4	-12.8	-7.2
COc1cc(Cl)c(C)cc1NC(=O)CC1SC(N2CCOCC2)=NC1=O (stereo not given)	x	-3.8	1.1	x	x	0.8	x	x

Screening data as filed in PubChem BioAssay.
